ChEMBL document CHEMBL5252669, “Semisynthetic blasticidin S ester derivatives show enhanced antibiotic activity” (RSC Med Chem, 2023)
Values after ≈ are worked out from the molar mass of the structure shown. Active and inactive are the calls of the source. The calls are words filed in the database; no cut-off is given here.

Experiments:
[1] = Cytotoxicity against human MRC5 cells incubated for 24 hrs by MTS assay; assay type: toxicity, cell-based
Summary of the method: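 MRC-5 lung fibroblasts seeded 5000 per well; medium replaced with compound 16–192 μg mL−1 or matching 1:1 methanol:water vehicle; 24 h, then MTS 3–4 h; absorbance 490 nm; viability relative to untreated cells, normalized to vehicle; CC50 from two independent assays in duplicate, mean ± SD.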

[2] = system: Staphylococcus aureus; test: Antibacterial activity against NorA deleted Staphylococcus aureus incubated for 16 hrs by broth microdilution method; assay type: functional, organism-based; settings: for IC50: 16 h; for MIC: time 16 hrs
Summary of the method: (§1)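 Cation-adjusted Mueller-Hinton broth microdilution. Overnight cultures from single colonies were diluted to OD600 0.004. Final compound range was 256–2 μg mL−1 in 1:1 methanol/water vehicle, with doxycycline and vehicle controls. Plates were incubated 16 h at 37 °C. OD600 was normalized to controls, and MIC was the lowest concentration inhibiting >90% growth. Two biological replicates in duplicate; reported as a range.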

[3] = system: Staphylococcus aureus; test: Antibacterial activity against wild type Staphylococcus aureus 8810 incubated for 16 hrs by broth microdilution method; assay type: functional, organism-based; settings: for IC50: Staphylococcus aureus, 8810, 16 h; for MIC: Staphylococcus aureus, 8810, time 16 hrs; summary of the method: as §1
[4] = system: Staphylococcus aureus; test: Antibacterial activity against methicillin resistant Staphylococcus aureus ATCC 43300 incubated for 16 hrs by broth microdilution method; assay type: functional, organism-based; settings: for IC50: ATCC 43300, 16 h; for MIC: ATCC 43300, time 16 hrs; summary of the method: as §1
[5] = system: Klebsiella pneumoniae; test: Antibacterial activity against Klebsiella pneumoniae ATCC 29665 incubated for 16 hrs by broth microdilution method; assay type: functional, organism-based; settings: for IC50: ATCC 29665, 16 h; for MIC: ATCC 29665, time 16 hrs
[6] = system: Pseudomonas aeruginosa; test: Antibacterial activity against MexAB-OprM deleted Pseudomonas aeruginosa incubated for 16 hrs by broth microdilution method; assay type: functional, organism-based; settings: for IC50: 16 h; for MIC: time 16 hrs
[7] = system: Acinetobacter baumannii; test: Antibacterial activity against Acinetobacter baumannii ATCC 17978 incubated for 16 hrs by broth microdilution method; assay type: functional, organism-based; settings: for IC50: ATCC 17978, 16 h; for MIC: ATCC 17978, time 16 hrs
[8] = system: Candida albicans; test: Antifungal activity against Candida albicans incubated for 16 hrs by broth microdilution method; assay type: functional
[9] = system: Saccharomyces cerevisiae; test: Antifungal activity against Saccharomyces cerevisiae incubated for 16 hrs by broth microdilution method; assay type: functional
[10] = Selectivity index, ratio of CC50 for human MRC5 cells to IC50 for NorA deleted Staphylococcus aureus; assay type: toxicity; settings: read-out: Ratio CC50/IC50
[11] = Selectivity index, ratio of CC50 for human MRC5 cells to IC50 for Staphylococcus aureus; assay type: toxicity; settings: read-out: Ratio CC50/IC50
[12] = Selectivity index, ratio of CC50 for human MRC5 cells to IC50 for methicillin resistant Staphylococcus aureus; assay type: toxicity; settings: read-out: Ratio CC50/IC50
[13] = Selectivity index, ratio of CC50 for human MRC5 cells to IC50 for Enterococcus faecalis ATCC 29212; assay type: toxicity; settings: read-out: Ratio CC50/IC50
[14] = Selectivity index, ratio of CC50 for human MRC5 cells to IC50 for vancomycin-resistant Enterococcus; assay type: toxicity; settings: read-out: Ratio CC50/IC50
[15] = Selectivity index, ratio of CC50 for human MRC5 cells to IC50 for Klebsiella pneumoniae ATCC 29665; assay type: toxicity; settings: read-out: Ratio CC50/IC50
[16] = Selectivity index, ratio of CC50 for human MRC5 cells to IC50 for MexAB-OprM deleted Pseudomonas aeruginosa; assay type: toxicity; settings: read-out: Ratio CC50/IC50
[17] = Selectivity index, ratio of CC50 for human MRC5 cells to IC50 for Acinetobacter baumannii ATCC 17978; assay type: toxicity; settings: read-out: Ratio CC50/IC50
[18] = system: Staphylococcus aureus; test: Potency index, ratio of blasticidin-S MIC to test compound MIC for Staphylococcus aureus; assay type: functional
[19] = system: Escherichia coli; test: Potency index, ratio of blasticidin-S MIC to test compound MIC for Escherichia coli; assay type: functional
[20] = system: Acinetobacter baumannii; test: Potency index, ratio of blasticidin-S MIC to test compound MIC for Acinetobacter baumannii; assay type: functional
[21] = system: Enterococcus faecalis; test: Antibacterial activity against Enterococcus faecalis ATCC 29212 incubated for 20 hrs by broth microdilution method; settings: ATCC 29212, 20 h
[22] = system: Enterococcus; test: Antibacterial activity against vancomycin-resistant Enterococcus incubated for 20 hrs by broth microdilution method
[23] = system: Candida albicans; test: Antifungal activity against Candida albicans assessed as zone of inhibition incubated for 18 hrs by spot on lawn assay; assay type: functional, organism-based
Summary of the method: (§2)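 Overnight LB cultures diluted to OD600 0.01 in 0.7% LB top agar, overlaid on 1.5% LB agar; 5 mg mL−1 aqueous compound spotted at 35, 25, 10 and 5 μg with 1:1 water/methanol vehicle spot; 37 °C, 18 h; inhibition zone diameter measured by ruler.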

[24] = system: Enterococcus; test: Antibacterial activity against vancomycin-resistant Enterococcus assessed as zone of inhibition incubated for 18 hrs by spot on lawn assay; assay type: functional, organism-based
Summary of the method: (§3)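 Spot-on-lawn assay. Plates of 1.5% agar in LB were overlaid with 0.7% LB agar seeded with overnight culture at 0.01 OD600. Aqueous 5 mg mL−1 solutions were spotted at 35, 25, 10 and 5 μg, with a 1:1 water/methanol vehicle spot. After 18 h at 37 °C, inhibition zone diameters were measured with a ruler.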

[25] = system: Enterococcus faecalis; test: Antibacterial activity against Enterococcus faecalis ATCC 29212 assessed as zone of inhibition incubated for 18 hrs by spot on lawn assay; assay type: functional, organism-based; summary of the method: as §2
[26] = system: Staphylococcus aureus; test: Antibacterial activity against methicillin resistant Staphylococcus aureus assessed as zone of inhibition incubated for 18 hrs by spot on lawn assay; assay type: functional, organism-based; summary of the method: as §3
[27] = system: Staphylococcus aureus; test: Antibacterial activity against NorA deleted Staphylococcus aureus assessed as zone of inhibition incubated for 18 hrs by spot on lawn assay; assay type: functional, organism-based; summary of the method: as §2
[28] = system: Staphylococcus aureus; test: Antibacterial activity against Staphylococcus aureus assessed as zone of inhibition incubated for 18 hrs by spot on lawn assay; assay type: functional, organism-based; summary of the method: as §2

Row | SMILES | CC50 at 24 h [1] | IC50 [2] | MIC [2] | IC50 [3] | MIC [3] | IC50 [4] | MIC [4] | IC50 [5] | MIC [5] | IC50 [6] | MIC [6] | IC50 [7] | MIC [7] | MIC [8] | MIC [9] | selectivity ratio [10] | selectivity ratio [11] | selectivity ratio [12] | selectivity ratio [13] | selectivity ratio [14] | further results
1 | CN(CC[C@H](N)CC(=O)N[C@H]1C=C[C@H](n2ccc(N)nc2=O)O[C@@H]1C(N)=O)C(=N)N.Cl.Cl.Cl | 9.4 µg/mL | 41.6 µg/mL | 64 µg/mL | 15.2 µg/mL | 32 µg/mL | 15.4 µg/mL | 32 µg/mL | 9.3 µg/mL | 16 µg/mL | 19.7 µg/mL | 64 µg/mL | 3 µg/mL | 8 µg/mL | 256 µg/mL | 64 µg/mL | 0.2 | 0.6 | 0.6 | 0.7 | 0.1 | selectivity ratio [15]: 1; selectivity ratio [16]: 0.5; selectivity ratio [17]: 3; PI [18]: 8; PI [19]: 8; PI [20]: 16; IC50 [21]: 12.9 µg/mL; MIC [21]: 32 µg/mL; IC50 [22]: 69.6 µg/mL; MIC [22]: 128 µg/mL
2 | CN(CC[C@H](N)CC(=O)N[C@H]1C=C[C@H](n2ccc(N)nc2=O)O[C@@H]1C(=O)OCCc1ccccc1)C(=N)N | 18.5 µg/mL (≈ 35.1 µM) | 27.3 µg/mL (≈ 51.8 µM) | 64 µg/mL (≈ 122 µM) | 18.1 µg/mL (≈ 34.4 µM) | 64 µg/mL (≈ 122 µM) | 16.1 µg/mL (≈ 30.6 µM) | 32 µg/mL (≈ 60.8 µM) | 57.1 µg/mL (≈ 108 µM) | > 128 µg/mL | 76.9 µg/mL (≈ 146 µM) | > 128 µg/mL | 113 µg/mL (≈ 215 µM) | > 128 µg/mL | > 128 µg/mL | 64 µg/mL (≈ 122 µM) | 0.7 | 1 | 1.2 | 2.7 | 1.4 | Activity [23]: inactive; Activity [24]: Active; Activity [25]: Active; Activity [26]: Active; Activity [27]: Active; Activity [28]: Active; selectivity ratio [15]: 0.3; selectivity ratio [16]: 0.2; selectivity ratio [17]: 0.2; IC50 [21]: 6.9 µg/mL (≈ 13.1 µM); MIC [21]: 8 µg/mL (≈ 15.2 µM); IC50 [22]: 13.8 µg/mL (≈ 26.2 µM); MIC [22]: 32 µg/mL (≈ 60.8 µM)
3 | COC(=O)[C@H]1O[C@@H](n2ccc(N)nc2=O)C=C[C@@H]1NC(=O)C[C@@H](N)CCN(C)C(=N)N | 18.3 µg/mL (≈ 41.9 µM) | 21.5 µg/mL (≈ 49.3 µM) | 32 µg/mL (≈ 73.3 µM) | 11.4 µg/mL (≈ 26.1 µM) | 32 µg/mL (≈ 73.3 µM) | 10.4 µg/mL (≈ 23.8 µM) | 16 µg/mL (≈ 36.7 µM) | 34.3 µg/mL (≈ 78.6 µM) | 64 µg/mL (≈ 147 µM) | 35.1 µg/mL (≈ 80.4 µM) | 128 µg/mL (≈ 293 µM) | 10.2 µg/mL (≈ 23.4 µM) | 32 µg/mL (≈ 73.3 µM) | > 256 µg/mL | 32 µg/mL (≈ 73.3 µM) | 0.8 | 1.6 | 1.7 | 2 | 0.6 | Activity [23]: inactive; Activity [24]: Active; Activity [25]: Active; Activity [26]: Active; Activity [27]: Active; Activity [28]: Active; selectivity ratio [15]: 0.5; selectivity ratio [16]: 0.5; selectivity ratio [17]: 1.8; IC50 [21]: 9.2 µg/mL (≈ 21.1 µM); MIC [21]: 16 µg/mL (≈ 36.7 µM); IC50 [22]: 31 µg/mL (≈ 71 µM); MIC [22]: 64 µg/mL (≈ 147 µM)
